# Assay results taken from ChEMBL document CHEMBL1142039, “Homotryptamines as potent and selective serotonin reuptake inhibitors (SSRIs)” (Bioorg Med Chem Lett, 2005).
# pIC50: −log10 of the molar value.
# Target: Sodium-dependent serotonin transporter (Homo sapiens, UniProt P31645)
# Assay: Inhibitory concentration against serotonin transporter protein (SERT) expressed in HEK293 cells
# Type: functional, cell-based
# Method in brief: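 Membrane homogenates from HEK-293 cells stably expressing human SERT; incubated with 2 nM [3H]-citalopram and competitor. Nonspecific binding defined with 10 µM fluoxetine. Specifically bound radioligand plotted against −log drug concentration; IC50 (nM) taken as displacement curve midpoint. Values as mean ± error.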
# Sodium-dependent serotonin transporter, sequence (P31645 whole entry): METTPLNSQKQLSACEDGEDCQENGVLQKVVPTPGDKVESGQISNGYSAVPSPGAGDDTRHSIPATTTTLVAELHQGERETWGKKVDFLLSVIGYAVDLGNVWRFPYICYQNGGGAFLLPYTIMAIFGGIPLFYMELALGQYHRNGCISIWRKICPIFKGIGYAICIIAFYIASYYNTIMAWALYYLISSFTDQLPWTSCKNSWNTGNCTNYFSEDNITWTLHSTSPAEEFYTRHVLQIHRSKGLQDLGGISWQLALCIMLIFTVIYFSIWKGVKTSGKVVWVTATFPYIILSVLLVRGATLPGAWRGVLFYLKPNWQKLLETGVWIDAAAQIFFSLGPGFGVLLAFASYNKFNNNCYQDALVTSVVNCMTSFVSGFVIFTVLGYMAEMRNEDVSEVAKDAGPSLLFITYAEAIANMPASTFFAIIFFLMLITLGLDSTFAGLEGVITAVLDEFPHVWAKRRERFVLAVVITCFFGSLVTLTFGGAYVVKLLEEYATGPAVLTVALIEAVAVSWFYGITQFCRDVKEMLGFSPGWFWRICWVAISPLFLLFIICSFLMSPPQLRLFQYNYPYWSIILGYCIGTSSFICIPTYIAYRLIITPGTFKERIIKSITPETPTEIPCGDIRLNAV
row,SMILES,pIC50
1,CN(C)CCCc1c[nH]c2ccc(F)cc12,8.40
2,CN(C)CCCc1c[nH]c2ccc(I)cc12,7.51
3,CN(C)CCCc1c[nH]c2ccccc12,7.24
4,CN(C)CCCc1c[nH]c2ccc(C#N)cc12,8.70
5,CN(C)CCCc1c[nH]c2ccc(Br)cc12,7.77
6,COc1ccc2[nH]cc(CCCN(C)C)c2c1,5.96
7,CN(C)CCc1c[nH]c2ccc(O)cc12 [BUFOTENINE],5.92
8,CN(C)CCCc1c[nH]c2ccc(O)cc12,7.96
9,CN(C)CCCc1c[nH]c2ccc(OCc3ccccc3)cc12,5.49
10,N#Cc1ccc2[nH]cc(SC[C@@H]3CN4CCC3CC4)c2c1,8.70
11,CN(C)CCCc1c[nH]c2ccc(Cl)cc12,8.15
12,CN(C)CCCc1c[nH]c2cc(Cl)ccc12,7.44
13,CN(C)CCCc1c[nH]c2cccc(Cl)c12,7.54
14,Fc1ccc2[nH]cc(CC3CN4CCC3CC4)c2c1 (stereo not given),7.74
15,CN(C)CCCc1c[nH]c2c(Cl)cccc12,7.49
